From PubChem
Sampled rows, rich in hits. Any-hit rate of the full collection: about 3.5%.
MrgX1 antag: blocks BAM8-22 activation of human MrgX1 receptor | 310,000 tested, 1.3% active | Q96LB2 | MRGX1-HEK293 calcium flux, Fluo-4, BAM8-22 antagonism; stronger effect = lower value | B-score at 10 µM | AID 588676;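 active = calcium-response B-score plate-corrected more than 3 library SD below zero, starting fluorescence within 5 deviations, no agonist response on first addition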;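 also: peak minus trough fluorescence over baseline after final BAM8-22 challenge near maximal dose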
Target sequence (Q96LB2 whole entry, looked up): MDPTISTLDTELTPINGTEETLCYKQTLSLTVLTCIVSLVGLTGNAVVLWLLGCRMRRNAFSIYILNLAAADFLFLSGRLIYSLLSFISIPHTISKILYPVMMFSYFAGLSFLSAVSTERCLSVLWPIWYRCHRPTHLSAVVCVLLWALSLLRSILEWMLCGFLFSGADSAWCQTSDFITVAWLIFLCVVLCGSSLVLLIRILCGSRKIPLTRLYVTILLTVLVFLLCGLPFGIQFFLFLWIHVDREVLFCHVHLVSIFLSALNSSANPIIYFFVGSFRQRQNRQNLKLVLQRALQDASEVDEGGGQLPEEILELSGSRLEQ
RGS4 block: inhibitors of human RGS4; P49798; HEK293 M3R/RGS4 inducible, Fluo-4 calcium flux; stronger effect = higher value; triggered by carbachol at its EC20; AID 463165; 310,000 tested, 0.45% active; B-score at 10 µM;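 active = B-score, a plate-corrected calcium signal, over three deviations above library mean, with baseline fluorescence within five deviations of library mean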;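 also: RGS4 expression induced by doxycycline in cells with stable M3 receptor; B-score is computed from the integrated fluorescence ratio over baseline after carbachol; higher B-score means a larger calcium signal and so more RGS4 inhibition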
Target sequence (P49798 whole entry, looked up): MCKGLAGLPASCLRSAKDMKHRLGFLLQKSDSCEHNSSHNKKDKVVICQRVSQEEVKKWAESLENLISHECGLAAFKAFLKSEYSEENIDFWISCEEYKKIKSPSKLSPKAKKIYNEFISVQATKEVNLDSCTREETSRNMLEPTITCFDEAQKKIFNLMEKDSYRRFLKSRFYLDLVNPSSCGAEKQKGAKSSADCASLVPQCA
RGS4 pot: potentiators or activators of RGS4; B-score at 10 µM; 310,000 tested, 0.92% active; HEK293 M3R/inducible RGS4, carbachol calcium flux Fluo4; stronger effect = lower value; AID 463111;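 active = B-score of the integrated calcium signal more than 4 SD below the library mean, with starting fluorescence not abnormally high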;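 also: negative B-score means reduced calcium response which marks RGS4 activation or potentiation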
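Reagent: ECmax carbachol challenge; Test system: M3R-expressing HEK293 line, RGS4 induced by doxycycline; Schedule: overnight RGS4 induction, 30 min dye load 37 °C, 20 min compound RT; Detection: calcium dye Fluo4 fluorescence; Read-out: Agonist-evoked peak-minus-minimum fluorescence over baseline, integrated ratio, B score.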
MrgX1 PAM: human MrgX1 positive allosteric modulation, primary screen | Q96LB2 | MrgX1-HEK293, Fluo-4 calcium flux, FDSS; stronger effect = higher value | B-score at 10 µM | 310,000 tested, 0.63% active | AID 588675;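 active = plate-corrected calcium response at least 3 library SD above typical, normal starting fluorescence, not activating the receptor alone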;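 also: compound read alongside a low EC10 to EC30 dose of BAM8-22 agonist; peak minus trough fluorescence over baseline measured at the second addition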
MrgX1 ag: agonists of human MrgX1 receptor | Q96LB2 | MrgX1-HEK293 cells, Fluo-4 calcium fluorescence, agonist mode; stronger effect = higher value | B-score at 10 µM | 310,000 tested, 0.44% active | AID 588627;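 active = calcium response B-score plate-corrected fluorescence ratio at least 3 library SD, with starting fluorescence B-score inside 5 SD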
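times = overnight plating, then 30 min 37 °C plus 30 min room-temperature dye loading | assay system = stable human MrgX1 HEK293 cell line | input = fifteen thousand cells per well | signal = kinetic calcium dye fluorescence, Fluo-4 NW | dosing = compound delivered in addition one of three | read-out = B-scored fluorescence response ratio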
MrgX1 antag conf: human MrgX1 receptor antagonism, re-confirmation screen. 2,300 tested, 19% active. MrgX1-HEK293, BAM8-22 calcium flux, Fluo-4; stronger effect = lower value. shares compounds with MrgX1 antag. remaining BAM8-22 calcium response % of control (stronger effect = lower value), % at 10 µM;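 active = remaining agonist calcium response no higher than 100% minus 3 SD of agonist-only control wells, with starting fluorescence near control levels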;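 also: agonist BAM8-22 given at a near maximal EC90 to ECmax level; peak minus minimum fluorescence divided by baseline after agonist addition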
HEK293 Ca flux: counter-screen for MrgX1 antagonists: effect in parental HEK293 cells | fluorescence ratio F(max-min)/F0 at 10 µM | shares compounds with MrgX1 antag | 4,000 tested, 2% active | Fluo-4 calcium fluorescence, FDSS;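 active = duplicate-averaged calcium fluorescence ratio at least three times the standard deviation of buffer wells, a nonspecific response in parental cells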
HEK293 Ca counter: counter-screen for MrgX1 allosteric activators: effect in parental HEK293 cells; shares compounds with MrgX1 antag; parental HEK293 calcium flux, Fluo-4 fluorescence ratio; stronger effect = higher value; fluorescence ratio F(max-min)/F0 at 10 µM; 4,000 tested, 0.4% active; AID 624114;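 active = calcium fluorescence ratio, averaged over duplicates, at least 3 SD of the buffer-well ratio, meaning a nonspecific response in receptor-free cells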;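 also: untransfected parental HEK293 lacking MrgX1 used as counterscreen for MrgX1 allosteric activators; fluorescence change taken during the second addition on a kinetic imager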
HEK293 Ca cntr2: counter-screen for MrgX1 activators: effect in parental HEK293 cells. shares compounds with MrgX1 antag. Fluo-4 calcium fluorescence (FDSS); stronger effect = higher value. fluorescence ratio F(max-min)/F0 at 10 µM. 4,000 tested, 8.7% active;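 active = calcium fluorescence ratio at least three times the spread of buffer wells, meaning a non-specific response in parental cells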
* marks the source's active call; other numbers are inactive results.

For c1coc(-c2nc(-c3ccco3)c(-c3ccco3)nc2-c2ccco2)c1 the results were MrgX1 antag inactive, RGS4 block inactive, RGS4 pot inactive, MrgX1 PAM inactive and MrgX1 ag inactive.
COc1ccc(OC)c(NC(=O)C23CC4CC(C2)CC(n2cnc(Br)n2)(C4)C3)c1 was read as MrgX1 antag -5.25*, RGS4 block inactive, RGS4 pot inactive, MrgX1 PAM inactive, MrgX1 ag inactive, MrgX1 antag conf inactive, HEK293 Ca flux inactive, HEK293 Ca counter inactive and HEK293 Ca cntr2 inactive.
Screening O=C(CCSc1ccccc1)NC1CCCC1 returned MrgX1 antag -8.75*, RGS4 block inactive, RGS4 pot inactive, MrgX1 PAM inactive, MrgX1 ag inactive, MrgX1 antag conf inactive, HEK293 Ca flux inactive, HEK293 Ca counter inactive and HEK293 Ca cntr2 inactive.
O=C(CCN1CCC(c2ccccc2)C1)c1ccccc1 (configuration not stated) was read as MrgX1 antag -5.19*, RGS4 block inactive, RGS4 pot inactive, MrgX1 PAM inactive, MrgX1 ag inactive, MrgX1 antag conf inactive, HEK293 Ca flux inactive, HEK293 Ca counter inactive and HEK293 Ca cntr2 inactive.
`Cc1ccccc1N(CC(=O)NC1CCCCC1)C(=O)CCCC(=O)Nc1ccccn1` gave MrgX1 antag inactive, RGS4 block inactive, RGS4 pot inactive, MrgX1 PAM inactive and MrgX1 ag inactive.
Screening COCCNc1ccc(S(=O)(=O)N2CCCC2)cn1 returned MrgX1 antag -5.01*, RGS4 block inactive, RGS4 pot inactive, MrgX1 PAM inactive, MrgX1 ag inactive, MrgX1 antag conf inactive, HEK293 Ca flux inactive, HEK293 Ca counter inactive and HEK293 Ca cntr2 inactive.
COCc1cc(=O)[nH]c(=S)[nH]1 was read as MrgX1 antag -7.13*, RGS4 block inactive, RGS4 pot inactive, MrgX1 PAM inactive, MrgX1 ag inactive, MrgX1 antag conf inactive, HEK293 Ca flux inactive, HEK293 Ca counter inactive and HEK293 Ca cntr2 inactive.
CCn1c(SCC(=O)N2CCCCC2C)nnc1-c1ccco1 (configuration not stated) was read as MrgX1 antag inactive, RGS4 block inactive, RGS4 pot inactive, MrgX1 PAM inactive and MrgX1 ag inactive.
`CN1CCN(CCOc2ccc(-c3ccccc3)cc2)CC1` gave MrgX1 antag inactive, RGS4 block inactive, RGS4 pot inactive, MrgX1 PAM inactive and MrgX1 ag inactive.
`O=C(Cn1nc(C(F)(F)F)cc1C1CC1)Nc1ccccc1F` gave MrgX1 antag -5.08*, RGS4 block inactive, RGS4 pot inactive, MrgX1 PAM inactive, MrgX1 ag inactive, MrgX1 antag conf inactive, HEK293 Ca flux inactive, HEK293 Ca counter inactive and HEK293 Ca cntr2 inactive.
For CCCCCCCOC(=O)C1=C(C)Nc2ncnn2C1c1cccs1 (configuration not stated) the results were MrgX1 antag inactive, RGS4 block inactive, RGS4 pot inactive, MrgX1 PAM inactive and MrgX1 ag inactive.
Screening CCn1ccnc1CN1CCN(CCC(C)C)C(CCO)C1 (configuration not stated) returned MrgX1 antag -6.19*, RGS4 block inactive, RGS4 pot inactive, MrgX1 PAM inactive, MrgX1 ag inactive, MrgX1 antag conf inactive, HEK293 Ca flux inactive, HEK293 Ca counter inactive and HEK293 Ca cntr2 inactive.
Screening N#CCCN(C(=O)COC(=O)CCN=C1NS(=O)(=O)c2ccccc21)c1ccc(F)cc1 returned MrgX1 antag inactive, RGS4 block inactive, RGS4 pot inactive, MrgX1 PAM inactive and MrgX1 ag inactive.
Oc1ccc(C[C@H]2CNCCN2CC2CCCCC2)cc1 was read as MrgX1 antag inactive, RGS4 block inactive, RGS4 pot inactive, MrgX1 PAM inactive and MrgX1 ag inactive.
Screening CCOC(=O)N1CCc2c(sc3c2c(=O)n(Cc2ccccc2)c(=O)n3CC(=O)NCC2CCCO2)C1 (configuration not stated) returned MrgX1 antag inactive, RGS4 block inactive, RGS4 pot inactive, MrgX1 PAM inactive and MrgX1 ag inactive.
For CC(=O)N1c2ccccc2C2(C)C(C1(C)C)C2(Cl)Cl (configuration not stated) the results were MrgX1 antag inactive, RGS4 block inactive, RGS4 pot inactive, MrgX1 PAM inactive and MrgX1 ag inactive.
For O=C(Nc1cccc(-c2nc3ccccc3s2)c1)c1cc(=O)c2ccccc2o1 the results were MrgX1 antag inactive, RGS4 block inactive, RGS4 pot inactive, MrgX1 PAM inactive and MrgX1 ag inactive.
Screening CCc1nn(C)c(N)c1C returned MrgX1 antag inactive, RGS4 block inactive, RGS4 pot inactive, MrgX1 PAM inactive and MrgX1 ag inactive.
Screening Cn1c(N)c(C(=O)COC(=O)[C@@H]2CCCN2S(=O)(=O)c2ccc(Cl)cc2)c(=O)n(C)c1=O returned MrgX1 antag -6.06*, RGS4 block inactive, RGS4 pot inactive, MrgX1 PAM inactive, MrgX1 ag inactive, MrgX1 antag conf inactive, HEK293 Ca flux inactive, HEK293 Ca counter inactive and HEK293 Ca cntr2 inactive.
`CCCCOc1ccc(NC(=O)CSc2cccc3cccnc23)cc1` gave MrgX1 antag -6.71*, RGS4 block inactive, RGS4 pot inactive, MrgX1 PAM inactive, MrgX1 ag inactive, MrgX1 antag conf inactive, HEK293 Ca flux inactive, HEK293 Ca counter inactive and HEK293 Ca cntr2 inactive.
`O=C(CSc1nnnn1-c1cccc2c1CCCC2)NC1CCCC1` gave MrgX1 antag -4.54*, RGS4 block inactive, RGS4 pot inactive, MrgX1 PAM inactive, MrgX1 ag inactive, MrgX1 antag conf inactive, HEK293 Ca flux inactive, HEK293 Ca counter inactive and HEK293 Ca cntr2 inactive.
Screening Cc1ccc(-n2ccnc(SCC(=O)NCCc3ccccc3)c2=O)cc1F returned MrgX1 antag -4.62*, RGS4 block inactive, RGS4 pot inactive, MrgX1 PAM inactive, MrgX1 ag inactive, MrgX1 antag conf inactive, HEK293 Ca flux inactive, HEK293 Ca counter inactive and HEK293 Ca cntr2 inactive.
CCn1ccc(C(=O)Nc2ncc(C)s2)n1 was read as MrgX1 antag -5.4*, RGS4 block inactive, RGS4 pot inactive, MrgX1 PAM inactive, MrgX1 ag inactive, MrgX1 antag conf inactive, HEK293 Ca flux inactive, HEK293 Ca counter inactive and HEK293 Ca cntr2 inactive.
